Where a chain is given by its changes, count along the chain named.
Experiments:
Conditions in all cases: stereoisomer not certain
O1440 = system: T1, O1440
T1 sequence (whole entry): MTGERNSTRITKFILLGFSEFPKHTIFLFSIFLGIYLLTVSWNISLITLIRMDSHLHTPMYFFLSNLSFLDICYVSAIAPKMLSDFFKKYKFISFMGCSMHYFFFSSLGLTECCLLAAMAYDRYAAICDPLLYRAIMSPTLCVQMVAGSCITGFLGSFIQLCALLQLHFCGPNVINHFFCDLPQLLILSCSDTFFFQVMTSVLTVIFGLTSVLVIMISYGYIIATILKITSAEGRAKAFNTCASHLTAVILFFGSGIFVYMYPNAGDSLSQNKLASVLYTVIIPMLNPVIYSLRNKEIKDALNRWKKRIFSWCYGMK
Method in brief: (§1)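 Each receptor–molecule pair is labelled responsive or non-responsive (inactive) according to whether the original authors judged the measured signal statistically different from baseline. The data were taken from the main text and supplementary material of published papers and checked for typos and inconsistencies. Assay methods differed by source, with transient luciferase assays in mammalian cell lines being common.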

O10R2 I170L = system: T2, O10R2 I170L
T2 sequence (whole entry): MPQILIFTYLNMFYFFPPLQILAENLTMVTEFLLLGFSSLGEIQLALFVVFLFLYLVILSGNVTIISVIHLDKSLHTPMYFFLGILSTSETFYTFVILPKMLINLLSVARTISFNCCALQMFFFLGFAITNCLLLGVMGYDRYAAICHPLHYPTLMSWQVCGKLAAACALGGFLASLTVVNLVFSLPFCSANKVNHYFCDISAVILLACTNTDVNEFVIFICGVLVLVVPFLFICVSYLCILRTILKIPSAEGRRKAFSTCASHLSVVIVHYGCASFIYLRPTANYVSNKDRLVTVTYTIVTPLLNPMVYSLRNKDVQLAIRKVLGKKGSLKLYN
Method in brief: as §1

O10T2 I137M = system: T3, O10T2 I137M
T3 sequence (whole entry): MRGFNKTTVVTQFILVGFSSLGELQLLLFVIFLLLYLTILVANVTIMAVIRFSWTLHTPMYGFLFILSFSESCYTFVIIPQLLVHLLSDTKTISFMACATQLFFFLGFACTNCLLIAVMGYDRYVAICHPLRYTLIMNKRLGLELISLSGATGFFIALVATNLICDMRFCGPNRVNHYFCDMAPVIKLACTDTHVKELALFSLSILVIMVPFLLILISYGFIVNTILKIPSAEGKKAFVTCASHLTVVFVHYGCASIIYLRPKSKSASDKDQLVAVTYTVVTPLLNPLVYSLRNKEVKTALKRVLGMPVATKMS
Method in brief: as §1

O10V1 Q123R = system: T4, O10V1 Q123R
T4 sequence (whole entry): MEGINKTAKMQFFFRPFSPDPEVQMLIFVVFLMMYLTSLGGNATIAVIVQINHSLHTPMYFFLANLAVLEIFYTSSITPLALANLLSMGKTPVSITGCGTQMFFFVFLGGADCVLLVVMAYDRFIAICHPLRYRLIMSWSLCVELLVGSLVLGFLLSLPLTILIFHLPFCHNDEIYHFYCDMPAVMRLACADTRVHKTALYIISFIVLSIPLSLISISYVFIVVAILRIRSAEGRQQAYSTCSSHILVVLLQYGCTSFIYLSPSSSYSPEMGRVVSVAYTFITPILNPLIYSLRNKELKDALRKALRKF
Method in brief: as §1

O10X1 N4T R181S = system: T5, O10X1 N4T R181S
T5 sequence (whole entry): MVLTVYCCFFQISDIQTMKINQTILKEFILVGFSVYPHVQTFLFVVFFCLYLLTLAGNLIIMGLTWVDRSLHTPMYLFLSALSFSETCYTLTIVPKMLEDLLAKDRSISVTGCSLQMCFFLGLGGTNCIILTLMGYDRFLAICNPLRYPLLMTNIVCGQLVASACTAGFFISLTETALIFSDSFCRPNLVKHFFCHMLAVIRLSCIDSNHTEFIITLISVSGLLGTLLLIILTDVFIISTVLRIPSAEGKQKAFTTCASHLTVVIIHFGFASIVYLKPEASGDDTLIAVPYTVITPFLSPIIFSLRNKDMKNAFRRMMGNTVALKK
Method in brief: as §1

O11G2 F3I I99N V116I = system: T6, O11G2 F3I I99N V116I
T6 sequence (whole entry): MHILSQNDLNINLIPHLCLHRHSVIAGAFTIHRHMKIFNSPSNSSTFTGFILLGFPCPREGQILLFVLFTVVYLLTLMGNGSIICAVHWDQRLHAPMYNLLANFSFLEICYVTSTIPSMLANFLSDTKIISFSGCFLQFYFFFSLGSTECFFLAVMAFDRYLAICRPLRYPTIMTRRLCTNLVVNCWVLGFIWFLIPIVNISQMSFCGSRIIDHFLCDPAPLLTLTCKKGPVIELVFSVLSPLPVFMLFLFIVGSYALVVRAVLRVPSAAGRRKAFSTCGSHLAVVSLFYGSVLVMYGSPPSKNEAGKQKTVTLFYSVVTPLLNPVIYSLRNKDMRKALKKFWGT
Method in brief: as §1

O11H1 M240V = system: T7, O11H1 M240V
T7 sequence (whole entry): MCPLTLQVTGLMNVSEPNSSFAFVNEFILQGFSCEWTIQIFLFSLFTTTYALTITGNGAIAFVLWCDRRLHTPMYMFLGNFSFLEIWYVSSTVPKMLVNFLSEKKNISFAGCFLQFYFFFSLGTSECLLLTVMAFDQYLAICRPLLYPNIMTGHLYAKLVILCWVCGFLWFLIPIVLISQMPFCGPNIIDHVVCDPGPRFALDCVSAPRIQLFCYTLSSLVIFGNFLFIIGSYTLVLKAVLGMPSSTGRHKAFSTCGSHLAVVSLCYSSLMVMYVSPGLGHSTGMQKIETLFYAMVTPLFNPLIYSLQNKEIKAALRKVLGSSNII
Method in brief: as §1

O11H6 I107T = system: T8, O11H6 I107T
T8 sequence (whole entry): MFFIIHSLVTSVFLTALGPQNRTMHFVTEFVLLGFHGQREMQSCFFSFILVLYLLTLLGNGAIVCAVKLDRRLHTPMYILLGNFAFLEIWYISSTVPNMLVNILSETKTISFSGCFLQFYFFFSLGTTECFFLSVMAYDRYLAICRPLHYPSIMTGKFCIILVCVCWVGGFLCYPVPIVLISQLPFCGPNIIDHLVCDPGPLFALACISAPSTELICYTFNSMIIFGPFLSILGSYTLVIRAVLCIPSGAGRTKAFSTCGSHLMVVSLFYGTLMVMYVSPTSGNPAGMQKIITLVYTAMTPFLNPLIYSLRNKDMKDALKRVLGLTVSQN
Method in brief: as §1

O11HC C156Y V240M = system: T9, O11HC C156Y V240M
T9 sequence (whole entry): T7 sequence (whole entry) with S33T, R68W, V240M
Method in brief: as §1

O12D2 S104F = system: T10, O12D2 S104F
T10 sequence (whole entry): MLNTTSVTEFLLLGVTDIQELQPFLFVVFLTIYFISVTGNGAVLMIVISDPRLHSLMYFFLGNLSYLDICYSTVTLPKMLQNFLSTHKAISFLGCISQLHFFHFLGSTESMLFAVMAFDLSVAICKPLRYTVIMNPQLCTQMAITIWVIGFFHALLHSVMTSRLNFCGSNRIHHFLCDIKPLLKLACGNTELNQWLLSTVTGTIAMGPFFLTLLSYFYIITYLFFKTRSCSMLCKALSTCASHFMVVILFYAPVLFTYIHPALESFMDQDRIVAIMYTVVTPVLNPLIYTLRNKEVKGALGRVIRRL
Method in brief: as §1

O13C2 H6Q = system: T11, O13C2 H6Q
T11 sequence (whole entry): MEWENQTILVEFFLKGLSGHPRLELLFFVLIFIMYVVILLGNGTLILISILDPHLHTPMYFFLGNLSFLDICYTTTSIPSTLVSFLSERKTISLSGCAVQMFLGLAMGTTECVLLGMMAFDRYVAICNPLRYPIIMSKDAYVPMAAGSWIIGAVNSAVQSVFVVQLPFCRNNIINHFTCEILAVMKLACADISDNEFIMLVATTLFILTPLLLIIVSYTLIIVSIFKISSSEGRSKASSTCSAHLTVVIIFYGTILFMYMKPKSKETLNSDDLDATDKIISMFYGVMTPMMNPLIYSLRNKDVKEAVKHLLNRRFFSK
Method in brief: as §1

O13C8 A19D = system: T12, O13C8 A19D
T12 sequence (whole entry): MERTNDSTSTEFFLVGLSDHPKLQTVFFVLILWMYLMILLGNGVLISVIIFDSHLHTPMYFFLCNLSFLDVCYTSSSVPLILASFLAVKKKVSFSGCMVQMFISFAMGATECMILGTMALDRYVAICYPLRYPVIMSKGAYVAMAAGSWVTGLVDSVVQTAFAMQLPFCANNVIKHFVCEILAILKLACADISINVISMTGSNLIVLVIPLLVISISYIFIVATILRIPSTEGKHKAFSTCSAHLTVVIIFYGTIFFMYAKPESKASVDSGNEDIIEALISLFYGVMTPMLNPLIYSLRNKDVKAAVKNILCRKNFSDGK
Method in brief: as §1

O13C9 H17L V19G L23H = system: T13, O13C9 H17L V19G L23H
T13 sequence (whole entry): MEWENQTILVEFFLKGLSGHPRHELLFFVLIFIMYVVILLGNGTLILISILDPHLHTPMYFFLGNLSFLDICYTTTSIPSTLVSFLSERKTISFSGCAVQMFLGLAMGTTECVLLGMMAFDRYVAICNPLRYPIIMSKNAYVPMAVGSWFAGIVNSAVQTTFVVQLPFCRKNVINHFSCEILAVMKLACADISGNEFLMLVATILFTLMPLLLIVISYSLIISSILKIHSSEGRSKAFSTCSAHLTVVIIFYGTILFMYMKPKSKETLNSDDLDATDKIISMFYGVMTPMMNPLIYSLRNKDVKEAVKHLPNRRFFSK
Method in brief: as §1

O13C9 Q6H = system: T14, O13C9 Q6H
T14 sequence (whole entry): T13 sequence (whole entry) with Q6H, L17H, G19V, H23L
Method in brief: as §1

O13F1 F18S T254M = system: T15, O13F1 F18S T254M
T15 sequence (whole entry): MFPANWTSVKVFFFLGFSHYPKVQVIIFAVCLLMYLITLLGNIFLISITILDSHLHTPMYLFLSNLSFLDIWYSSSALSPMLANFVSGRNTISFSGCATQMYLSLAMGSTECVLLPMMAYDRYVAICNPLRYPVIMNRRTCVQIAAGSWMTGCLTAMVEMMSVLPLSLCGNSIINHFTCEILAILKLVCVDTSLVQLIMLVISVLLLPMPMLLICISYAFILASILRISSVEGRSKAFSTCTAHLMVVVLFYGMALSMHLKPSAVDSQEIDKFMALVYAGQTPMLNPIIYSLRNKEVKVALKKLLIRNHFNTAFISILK
Method in brief: as §1

O13F1 F18S = system: T16, O13F1 F18S
T16 sequence (whole entry): T15 sequence (whole entry) with M254T
Method in brief: as §1

O13G1 K46I M146L = system: T17, O13G1 K46I M146L
T17 sequence (whole entry): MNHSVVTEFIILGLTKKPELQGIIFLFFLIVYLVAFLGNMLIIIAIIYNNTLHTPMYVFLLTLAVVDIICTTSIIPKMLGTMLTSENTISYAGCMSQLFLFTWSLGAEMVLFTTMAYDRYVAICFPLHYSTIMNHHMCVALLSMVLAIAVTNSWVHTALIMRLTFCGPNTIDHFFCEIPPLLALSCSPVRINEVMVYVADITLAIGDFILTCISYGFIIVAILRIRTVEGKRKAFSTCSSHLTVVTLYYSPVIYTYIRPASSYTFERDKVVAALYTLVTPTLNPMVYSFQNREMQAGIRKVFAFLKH
Method in brief: as §1

O13G1 = system: T18, O13G1
T18 sequence (whole entry): T17 sequence (whole entry) with I46K, I132V, L146M
Method in brief: as §1

O13H1 Y266S = system: T19, O13H1 Y266S
T19 sequence (whole entry): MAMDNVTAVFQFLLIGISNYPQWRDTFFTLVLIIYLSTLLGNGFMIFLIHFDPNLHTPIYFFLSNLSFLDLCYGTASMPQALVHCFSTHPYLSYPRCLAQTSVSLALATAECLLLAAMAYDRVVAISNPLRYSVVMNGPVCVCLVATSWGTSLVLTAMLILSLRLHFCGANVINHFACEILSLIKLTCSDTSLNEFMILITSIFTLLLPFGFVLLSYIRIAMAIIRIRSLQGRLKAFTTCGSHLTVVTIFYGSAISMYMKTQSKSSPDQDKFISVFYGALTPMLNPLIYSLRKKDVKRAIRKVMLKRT
Method in brief: as §1

O13J1 = system: T20, O13J1
T20 sequence (whole entry): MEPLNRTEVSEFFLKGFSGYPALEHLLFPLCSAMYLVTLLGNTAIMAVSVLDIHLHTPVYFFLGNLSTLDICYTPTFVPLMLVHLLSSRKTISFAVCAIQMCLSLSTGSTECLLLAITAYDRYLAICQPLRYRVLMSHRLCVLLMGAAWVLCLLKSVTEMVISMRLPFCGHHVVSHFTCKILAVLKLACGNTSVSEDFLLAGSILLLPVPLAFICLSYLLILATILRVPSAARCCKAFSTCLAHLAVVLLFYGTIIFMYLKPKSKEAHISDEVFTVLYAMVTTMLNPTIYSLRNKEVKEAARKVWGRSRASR
Method in brief: as §1

Measured: odorant receptor agonist call

O=C1CCCCCCCCCCCCCC1
active: O1440

OC1CCCCCCCCCCCCCC1
active: O1440

O=C1CCCCCC=CCCCCCCCCO1
active: O1440

CC1CC=CCCCCCCCCC(=O)C1 (centres undefined)
active: O1440

CCC(=O)OCC(C)(C)OC(C)C1CCCC(C)(C)C1 (centres undefined)
inactive: O1440

O=C1CCCCCCC=CCCCCCCC1
active: O1440

CC(=O)c1c(C)c([N+](=O)[O-])c(C(C)(C)C)c([N+](=O)[O-])c1C
active: O1440

CCC1OC(C)=C(O)C1=O (centres undefined)
not listed: O1440
inactive: all other assays above

CCCCCCC=CCCC=O
not listed: O1440 | O13F1 F18S T254M
inactive: all other assays above

CC1=NC(C)C(C)S1 (centres undefined)
not listed: O1440
inactive: all other assays above

CC1CCCCCCCCCCCCC(=O)C1 (centres undefined)
active: O1440

CC1=C(O)C(=O)OC1C (centres undefined)
not listed: O1440
inactive: all other assays above

CC1CC=CCCCCCCCCCC(=O)C1 (centres undefined)
active: O1440
